# In ChEMBL document CHEMBL1275556, “High prevalence of plasmid-mediated quinolone resistance genes qnr and aac(6')-Ib-cr in clinical isolates of Enterobacteriaceae from nine teaching hospitals in China” (2008):
# How the values were obtained:
# Escherichia coli [1] = test: Antimicrobial activity against aac(6')-Ib-cr-negative Escherichia coli PU12T harboring wild-type GyrA, GyrB, ParC and qnrS genes by agar dilution method; type: functional
# In short: (§1)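 MICs were determined by the CLSI agar dilution method (M7-A7) and interpreted against CLSI M100-S17 breakpoints.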
# Citrobacter freundii [2] = test: Antimicrobial activity against aac(6')-Ib-cr-positive Citrobacter freundii PU55 harboring GyrA T83I, ParC S80I mutant, wild-type GyrB, qnrA genes by agar dilution method; type: functional; in short: as §1
# Citrobacter freundii [3] = test: Antimicrobial activity against aac(6')-Ib-cr-positive Citrobacter freundii PU55T harboring wild-type GyrA, ParC, GyrB and qnrA genes by agar dilution method
# Enterobacter cloacae [4] = test: Antimicrobial activity against aac(6')-Ib-cr-negative Enterobacter cloacae SH39 harboring GyrA S83I, ParC S80I mutant, wild-type GyrB and qnrA genes by agar dilution method; type: functional
# Enterobacter cloacae [5] = test: Antimicrobial activity against aac(6')-Ib-cr-negative Enterobacter cloacae SH39T harboring qnrA gene by agar dilution method; type: functional
# Klebsiella pneumoniae [6] = test: Antimicrobial activity against aac(6')-Ib-cr-negative Klebsiella pneumoniae SY22 harboring GyrA S83I, ParC S80I mutant, wild-type GyrB and qnrS genes by agar dilution method; type: functional; in short: as §1
# Klebsiella pneumoniae [7] = test: Antimicrobial activity against aac(6')-Ib-cr-negative Klebsiella pneumoniae SY22T harboring qnrS gene by agar dilution method; type: functional; in short: as §1
# Klebsiella pneumoniae [8] = test: Antimicrobial activity against aac(6')-Ib-cr-positive Klebsiella pneumoniae SY26 harboring GyrA S83I, ParC S80I mutant, wild-type GyrB and qnrB genes by agar dilution method; type: functional
# In short: (§2)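 MICs were determined on clinical isolates by CLSI agar dilution (M7-A7) and interpreted against CLSI M100-S17 breakpoints.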
# Klebsiella pneumoniae [9] = test: Antimicrobial activity against aac(6')-Ib-cr-positive Klebsiella pneumoniae SY26T harboring wild-type GyrA, ParC, GyrB and qnrB genes by agar dilution method; type: functional
# In short: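 Transconjugants were made by conjugating a qnr/aac(6')-Ib-cr donor with azide-resistant E. coli J53. MICs were read by CLSI agar dilution (M7-A7) and interpreted per M100-S17.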
# Citrobacter freundii [10] = test: Antimicrobial activity against aac(6')-Ib-cr-positive Citrobacter freundii TJ15 harboring GyrA T83I, ParC S80I mutant, wild-type GyrB, qnrB genes by agar dilution method; type: functional; in short: as §1
# Citrobacter freundii [11] = test: Antimicrobial activity against aac(6')-Ib-cr-positive Citrobacter freundii TJ15T harboring wild-type GyrA, ParC, GyrB genes by agar dilution method; type: functional; in short: as §1
# Enterobacter cloacae [12] = test: Antimicrobial activity against aac(6')-Ib-cr-negative Enterobacter cloacae WH42 harboring wild-type GyrA, ParC, GyrB and qnrA genes by agar dilution method; type: functional
# Enterobacter cloacae [13] = test: Antimicrobial activity against aac(6')-Ib-cr-negative Enterobacter cloacae WH42T harboring qnrA gene by agar dilution method; type: functional
# Klebsiella pneumoniae [14] = test: Antimicrobial activity against aac(6')-Ib-cr-positive Klebsiella pneumoniae WH99 harboring wild-type GyrA, ParC, GyrB and qnrB genes by agar dilution method; type: functional; in short: as §2
# Klebsiella pneumoniae [15] = test: Antimicrobial activity against aac(6')-Ib-cr-positive Klebsiella pneumoniae WH99T harboring qnrB gene by agar dilution method; type: functional
# In short: (§3)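 Transconjugants were made by conjugating a qnr/aac(6')-Ib-cr donor with azide-resistant E. coli J53. Selection used Trypticase soy agar with sodium azide 150 µg/ml and sulfamethoxazole 180 µg/ml. […] MICs were read by CLSI agar dilution (M7-A7) and interpreted per M100-S17.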
# Escherichia coli [16] = test: Antimicrobial activity against Escherichia coli J53 harboring wild-type GyrA, ParC, GyrB genes by agar dilution method
# Escherichia coli [17] = test: Antimicrobial activity against aac(6')-Ib-cr-negative Escherichia coli PU12 harboring GyrA S83L mutant, wild-type GyrB, ParC and qnrS genes by agar dilution method; type: functional; in short: as §1
# Escherichia coli [18] = test: Antimicrobial activity against aac(6')-Ib-cr-positive Escherichia coli FJ3 harboring GyrA S83L, ParC S80R mutant, wild-type GyrB and qnrB genes by agar dilution method; type: functional; in short: as §1
# Escherichia coli [19] = test: Antimicrobial activity against aac(6')-Ib-cr-positive Escherichia coli FJ3T harboring wild-type GyrA, ParC, GyrB and qnrB genes by agar dilution method
# Enterobacter cloacae [20] = test: Antimicrobial activity against aac(6')-Ib-cr-negative Enterobacter cloacae FJ61 harboring GyrA S83I, GyrA D87A, ParC S80I mutant, wild-type GyrB and qnrS genes by agar dilution method; type: functional
# Enterobacter cloacae [21] = test: Antimicrobial activity against aac(6')-Ib-cr-negative Enterobacter cloacae FJ61T harboring qnrS gene by agar dilution method; type: functional
# Enterobacter cloacae [22] = test: Antimicrobial activity against aac(6')-Ib-cr-positive Enterobacter cloacae FJ63 harboring GyrA S83I, GyrA D87A, ParC S80I mutant, wild-type GyrB and qnrS genes by agar dilution method; type: functional
# Enterobacter cloacae [23] = test: Antimicrobial activity against aac(6')-Ib-cr-positive Enterobacter cloacae FJ63T harboring qnrS gene by agar dilution method; type: functional
# Enterobacter cloacae [24] = test: Antimicrobial activity against aac(6')-Ib-cr-negative Enterobacter cloacae FJ67 harboring […] and qnrS genes by agar dilution method; type: functional
# Enterobacter cloacae [25] = test: Antimicrobial activity against aac(6')-Ib-cr-negative Enterobacter cloacae FJ67T harboring qnrS gene by agar dilution method; type: functional
# Klebsiella pneumoniae [26] = test: Antimicrobial activity against aac(6')-Ib-cr-positive Klebsiella pneumoniae GZ40 harboring GyrA S83I, ParC S80I mutant, wild-type GyrB and qnrB genes by agar dilution method; type: functional; in short: as §1
# Klebsiella pneumoniae [27] = test: Antimicrobial activity against aac(6')-Ib-cr-positive Klebsiella pneumoniae GZ40T harboring qnrB gene by agar dilution method
# Enterobacter cloacae [28] = test: Antimicrobial activity against aac(6')-Ib-cr-negative Enterobacter cloacae GZ47 harboring qnrB and qnrS genes by agar dilution method; type: functional
# Enterobacter cloacae [29] = test: Antimicrobial activity against aac(6')-Ib-cr-negative Enterobacter cloacae GZ47T harboring qnrB gene by agar dilution method; type: functional
# Enterobacter cloacae [30] = test: Antimicrobial activity against aac(6')-Ib-cr-negative Enterobacter cloacae GZ51 harboring qnrA gene by agar dilution method; type: functional
# Enterobacter cloacae [31] = test: Antimicrobial activity against aac(6')-Ib-cr-negative Enterobacter cloacae GZ51T harboring qnrA gene by agar dilution method; type: functional
# Citrobacter freundii [32] = test: Antimicrobial activity against aac(6')-Ib-cr-positive Citrobacter freundii JN1 harboring GyrA T83I, ParC S80I mutant, wild-type GyrB and qnrA genes by agar dilution method; type: functional; in short: as §1
# Citrobacter freundii [33] = test: Antimicrobial activity against aac(6')-Ib-cr-positive Citrobacter freundii JN1T by agar dilution method; type: functional; in short: as §1
# Klebsiella pneumoniae [34] = test: Antimicrobial activity against aac(6')-Ib-cr-positive Klebsiella pneumoniae JN132 harboring GyrA S83I, ParC S80I mutant, wild-type GyrB and qnrB genes by agar dilution method; type: functional; in short: as §2
# Klebsiella pneumoniae [35] = test: Antimicrobial activity against aac(6')-Ib-cr-positive Klebsiella pneumoniae JN132T harboring qnrB gene by agar dilution method; type: functional; in short: as §3
# Klebsiella pneumoniae [36] = test: Antimicrobial activity against aac(6')-Ib-cr-positive Klebsiella pneumoniae JN41 harboring GyrA S83I, ParC S80I mutant, wild-type GyrB and qnrB genes by agar dilution method; type: functional; in short: as §2
# Klebsiella pneumoniae [37] = test: Antimicrobial activity against aac(6')-Ib-cr-positive Klebsiella pneumoniae JN41T harboring qnrB gene by agar dilution method; type: functional; in short: as §3
# Citrobacter freundii [38] = test: Antimicrobial activity against aac(6')-Ib-cr-negative Citrobacter freundii JN64 harboring GyrA T83I, wild-type ParC, GyrB and qnrA genes by agar dilution method; type: functional; in short: as §1
# Citrobacter freundii [39] = test: Antimicrobial activity against aac(6')-Ib-cr-negative Citrobacter freundii JN64T harboring qnrA gene by agar dilution method; type: functional; in short: as §1
# Citrobacter freundii [40] = test: Antimicrobial activity against aac(6')-Ib-cr-positive Citrobacter freundii JS33 harboring GyrA T83I mutant, wild-type ParC, GyrB, qnrA and qnrB genes by agar dilution method; type: functional; in short: as §1
# Citrobacter freundii [41] = test: Antimicrobial activity against aac(6')-Ib-cr-positive Citrobacter freundii JS33T harboring qnrA gene by agar dilution method; type: functional; in short: as §1
compound,measurement,setting,value
CO[C@@]1(NC(=O)Cc2cccs2)C(=O)N2C(C(=O)O)=C(COC(N)=O)CS[C@@H]21 [CEFOXITIN],MIC,Escherichia coli [1],4 µg/mL
same,MIC,Citrobacter freundii [2],> 256 µg/mL
same,MIC,Citrobacter freundii [3],2 µg/mL
same,MIC,Enterobacter cloacae [4],> 256 µg/mL
same,MIC,Enterobacter cloacae [5],4 µg/mL
same,MIC,Klebsiella pneumoniae [6],8 µg/mL
same,MIC,Klebsiella pneumoniae [7],4 µg/mL
same,MIC,Klebsiella pneumoniae [8],256 µg/mL
same,MIC,Klebsiella pneumoniae [9],16 µg/mL
same,MIC,Citrobacter freundii [10],256 µg/mL
same,MIC,Citrobacter freundii [11],64 µg/mL
same,MIC,Enterobacter cloacae [12],> 256 µg/mL
same,MIC,Enterobacter cloacae [13],2 µg/mL
same,MIC,Klebsiella pneumoniae [14],256 µg/mL
same,MIC,Klebsiella pneumoniae [15],64 µg/mL
same,MIC,Escherichia coli [16],2 µg/mL
same,MIC,Escherichia coli [17],4 µg/mL
same,MIC,Escherichia coli [18],8 µg/mL
same,MIC,Escherichia coli [19],2 µg/mL
same,MIC,Enterobacter cloacae [20],256 µg/mL
same,MIC,Enterobacter cloacae [21],4 µg/mL
same,MIC,Enterobacter cloacae [22],256 µg/mL
same,MIC,Enterobacter cloacae [23],4 µg/mL
same,MIC,Enterobacter cloacae [24],> 256 µg/mL
same,MIC,Enterobacter cloacae [25],4 µg/mL
same,MIC,Klebsiella pneumoniae [26],32 µg/mL
same,MIC,Klebsiella pneumoniae [27],2 µg/mL
same,MIC,Enterobacter cloacae [28],256 µg/mL
same,MIC,Enterobacter cloacae [29],32 µg/mL
same,MIC,Enterobacter cloacae [30],> 256 µg/mL
same,MIC,Enterobacter cloacae [31],4 µg/mL
same,MIC,Citrobacter freundii [32],> 256 µg/mL
same,MIC,Citrobacter freundii [33],2 µg/mL
same,MIC,Klebsiella pneumoniae [34],64 µg/mL
same,MIC,Klebsiella pneumoniae [35],64 µg/mL
same,MIC,Klebsiella pneumoniae [36],4 µg/mL
same,MIC,Klebsiella pneumoniae [37],2 µg/mL
same,MIC,Citrobacter freundii [38],> 256 µg/mL
same,MIC,Citrobacter freundii [39],8 µg/mL
same,MIC,Citrobacter freundii [40],> 256 µg/mL
same,MIC,Citrobacter freundii [41],2 µg/mL
